≈ marks a conversion by molar mass, not a printed value.

Experiment [1] relates to Mycobacterium tuberculosis. In words: Antimicrobial activity against pansusceptible Mycobacterium tuberculosis isolate 1. The format is functional. In short, it runs like this: (§1)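 Broth microdilution MIC in modified 7H10 broth (pH 6.6). Drugs dissolved in DMSO at 1 mg/ml, then serially diluted. Isolates grown 5 to 10 days at 37°C on a rotary shaker, diluted to 100 Klett units and frozen. Final inoculum about 6 × 10^4 CFU/ml (range 1.2 × 10^4 to 2.6 × 10^5). Duplicate wells, sealed, read after about 21 days at 37°C in ambient air.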

Experiment [2] has as its system Mycobacterium tuberculosis. Put plainly: Antimicrobial activity against pansusceptible Mycobacterium tuberculosis isolate 2. Format: functional. In short, it runs like this:
as §1

In experiment [3] the test system is Mycobacterium tuberculosis. In words: Antimicrobial activity against pansusceptible Mycobacterium tuberculosis isolate 3. The format is functional. In short, it runs like this: as §1
The subject of experiment [4] is Mycobacterium tuberculosis. In words: Antimicrobial activity against pansusceptible Mycobacterium tuberculosis isolate 4. The format is functional. In short, it runs like this:
as §1

The subject of experiment [5] is Mycobacterium tuberculosis. In words: Antimicrobial activity against pansusceptible Mycobacterium tuberculosis isolate 5. The format is functional. The gist of the method:
as §1

Experiment [6] concerns Mycobacterium tuberculosis. Put plainly: Antimicrobial activity against pansusceptible Mycobacterium tuberculosis isolate 6. The format is functional. The gist of the method:
as §1

Experiment [7] has as its system Mycobacterium tuberculosis. Put plainly: Antimicrobial activity against pansusceptible Mycobacterium tuberculosis isolate 7. Format: functional. The gist of the method:
as §1

Experiment [8] has as its system Mycobacterium tuberculosis. Put plainly: Antimicrobial activity against Mycobacterium tuberculosis isolate 13 isolated from Beijing. The format is functional. The gist of the method: as §1
For experiment [9], the system named is Mycobacterium tuberculosis. Put plainly: Antimicrobial activity against pansusceptible Mycobacterium tuberculosis isolate 14. Format: functional. The gist of the method: as §1
The next experiment has as its target DNA gyrase subunit A (Mycobacterium tuberculosis, UniProt P9WG47). Put plainly: Inhibition of DNA supercoiling activity of wild type Mycobacterium tuberculosis DNA gyrase A. The gist of the method:
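Gyrase reconstituted from wild-type GyrA plus wild-type GyrB at a 2:3 molar ratio. Supercoiling assay follows ATP-dependent conversion of relaxed pBR322 DNA to the supercoiled form. Supercoiled product quantified by ethidium bromide fluorescence after agarose gel electrophoresis.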

Sequence of DNA gyrase subunit A (P9WG47 whole entry): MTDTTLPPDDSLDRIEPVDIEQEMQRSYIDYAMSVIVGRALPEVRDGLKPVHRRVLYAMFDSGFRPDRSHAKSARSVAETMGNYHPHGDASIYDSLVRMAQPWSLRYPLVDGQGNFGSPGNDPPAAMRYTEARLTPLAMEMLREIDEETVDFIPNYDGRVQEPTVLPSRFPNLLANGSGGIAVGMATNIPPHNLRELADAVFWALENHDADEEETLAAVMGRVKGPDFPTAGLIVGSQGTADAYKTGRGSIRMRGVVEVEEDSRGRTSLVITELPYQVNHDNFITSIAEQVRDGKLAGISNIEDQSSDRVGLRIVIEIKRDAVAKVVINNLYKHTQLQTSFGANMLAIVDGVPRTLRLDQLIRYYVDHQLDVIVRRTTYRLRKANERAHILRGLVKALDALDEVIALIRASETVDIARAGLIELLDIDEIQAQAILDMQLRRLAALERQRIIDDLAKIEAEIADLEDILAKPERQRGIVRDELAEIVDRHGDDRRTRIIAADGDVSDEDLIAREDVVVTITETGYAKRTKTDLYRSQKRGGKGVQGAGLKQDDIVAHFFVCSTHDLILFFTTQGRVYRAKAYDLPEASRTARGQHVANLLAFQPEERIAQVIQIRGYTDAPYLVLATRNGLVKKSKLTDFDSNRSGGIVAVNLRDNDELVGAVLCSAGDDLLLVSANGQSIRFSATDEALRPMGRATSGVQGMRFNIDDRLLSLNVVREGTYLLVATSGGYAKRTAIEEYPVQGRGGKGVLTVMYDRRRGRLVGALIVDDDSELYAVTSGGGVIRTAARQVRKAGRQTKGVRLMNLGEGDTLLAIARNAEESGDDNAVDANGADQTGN

As to `COc1c(N2CC[C@@H](C(C)(C)N)C2)c(F)cc2c(=O)c3c(=O)[nH]sc3n(C3CC3)c12`, the MIC (usually the lowest concentration that inhibits growth of the organism) in experiment [1] was determined as 0.06 µg/mL (≈ 0.139 µM); in [2] it was 0.03 µg/mL (≈ 0.0694 µM); in experiment [3], 0.06 µg/mL (≈ 0.139 µM); in [4] it was 0.06 µg/mL (≈ 0.139 µM); in experiment [5], 0.06 µg/mL (≈ 0.139 µM); in experiment [6] it was 0.03 µg/mL (≈ 0.0694 µM). Further, the minimum inhibitory concentration (MIC) in experiment [7], in experiment [8] and in [9] was 0.06 µg/mL (≈ 0.139 µM) throughout. The IC50 (as a rule, the concentration that inhibits the measured activity by half) at DNA gyrase subunit A was 2.9 µM.

On DNA gyrase subunit A, `COc1c(N2CCNC(C)C2)c(F)cc2c(=O)c(C(=O)O)cn(C3CC3)c12` (centres undefined) [GATIFLOXACIN] had an IC50 of 9.4 µM.

`NNC(=O)c1ccncc1` [ISONIAZID]: the MIC in experiment [1] is 0.03 µg/mL (≈ 0.219 µM); in experiment [2], 0.06 µg/mL (≈ 0.438 µM); in [3] it was 0.06 µg/mL (≈ 0.438 µM); in [4], 0.06 µg/mL (≈ 0.438 µM); in [5], 0.125 µg/mL (≈ 0.911 µM); in experiment [6] it was 0.06 µg/mL (≈ 0.438 µM). Further, the figures for the MIC in [7], in experiment [8] and in experiment [9] were 0.06 µg/mL (≈ 0.438 µM), 0.125 µg/mL (≈ 0.911 µM) and 0.06 µg/mL (≈ 0.438 µM), respectively.

As for `C[C@H]1COc2c(N3CCN(C)CC3)c(F)cc3c(=O)c(C(=O)O)cn1c23` [LEVOFLOXACIN], on DNA gyrase subunit A, the IC50 was 52 µM.

Consider `COc1c(N2C[C@@H]3CCCN[C@@H]3C2)c(F)cc2c(=O)c(C(=O)O)cn(C3CC3)c12` [MOXIFLOXACIN], for which the minimum inhibitory concentration (MIC) amounted to 0.03 µg/mL (≈ 0.0747 µM) in experiment [1]; 0.03 µg/mL (≈ 0.0747 µM) in experiment [2]; 0.03 µg/mL (≈ 0.0747 µM) in [3]; 0.06 µg/mL (≈ 0.149 µM) in [4]; 0.06 µg/mL (≈ 0.149 µM) in experiment [5]; 0.03 µg/mL (≈ 0.0747 µM) in experiment [6]. The MIC in experiment [7] was found to be 0.06 µg/mL (≈ 0.149 µM); in experiment [8], 0.03 µg/mL (≈ 0.0747 µM); in experiment [9] it was 0.03 µg/mL (≈ 0.0747 µM).

Regarding `CO[C@H]1/C=C/O[C@@]2(C)Oc3c(C)c(O)c4c(O)c(c(/C=N/N5CCN(C)CC5)c(O)c4c3C2=O)NC(=O)/C(C)=C\C=C\[C@H](C)[C@H](O)[C@@H](C)[C@@H](O)[C@@H](C)[C@H](OC(C)=O)[C@@H]1C` [RIFAMPIN], the MIC was 0.004 µg/mL (≈ 0.00486 µM) in experiment [1]; not above 0.001 µg/mL in experiment [2]; 0.004 µg/mL (≈ 0.00486 µM) in experiment [3]; 0.008 µg/mL (≈ 0.00972 µM) in [4]; 0.015 µg/mL (≈ 0.0182 µM) in experiment [5]; 0.008 µg/mL (≈ 0.00972 µM) in experiment [6]. Further, the MIC in experiment [7] amounted to 0.004 µg/mL (≈ 0.00486 µM); in [8], 0.002 µg/mL (≈ 0.00243 µM); in [9] it was 0.002 µg/mL (≈ 0.00243 µM).
